Test results taken from PMC5292677 (Leukemia, 2016).
Entries after “also recorded” stand apart in the source; their conditions may differ.

What was measured:
JAK2^V617F allele burden = assay: PD: JAK2V617F allele burden; format: in vivo, human
How it was run: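 JAK2 allele burden was sampled on Day 1 of Cycles 1, 2 and 4, then every 3 cycles, during continuous 28-day oral dosing. On-treatment values were compared with the predose baseline. Analysis covered patients with ≥1 dose, a baseline value and ≥1 evaluable post-baseline assessment.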

[1] = test system: JAK2^V617F-driven mouse model; settings: cited from earlier work

## C[C@H](Nc1cc(-c2cnn(C)c2)cc(Nc2cnccn2)n1)c1ccc(F)cc1 [NS-018]
JAK2^V617F allele burden; JAK2^V617F-positive patients
  JAK2^V617F allele burden during treatment: largely unchanged; also recorded: remained similar to the baseline value in almost all patients
JAK2^V617F allele burden; at Cycle 7 in one and Cycle 16 in the other
  Patients with decrease in allele burden of ⩾25%: 2 patients
[1]; JAK2^V617F-driven mouse model
  Splenomegaly: reduced splenomegaly
[1]; murine model
  Leukocytosis, BMF and survival: Improvements
  Peripheral blood erythrocyte or platelet counts: without reducing
